In general, apparent Kd refers to a dissociation constant that holds for the conditions of the assay.

This data set concerns MS2 coat protein. As to the kind of experiment: apparent Kd, MS2 coat protein; higher = weaker binding; RNA-MaP array; FMN 200 µM where present. The gist of the method: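 Binding was read on Illumina sequencing-chip clusters where stalled E. coli RNA polymerase had transcribed each design. A titration of SNAP-549-labelled MS2 coat protein began at 0.7 or 1.5 nM and doubled to 3 µM, once without ligand and once with constant ligand, in 100 mM Tris-HCl pH 7.5, 80 mM KCl, 4 mM MgCl2, BSA, DTT, yeast tRNA and Tween-20. The apparent Kd is the median of filtered per-cluster binding-curve fits, based on green signal normalised to red-channel RNA signal and control-cluster median Fmax.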

The mark [1] stands for this setting: designed as: OFF switch for flavin mononucleotide, no ligand.
Where [2] appears, read: ligand present: flavin mononucleotide, designed as: OFF switch for flavin mononucleotide.
The mark [3] stands for this setting: designed as: ON switch for flavin mononucleotide, no ligand.
The mark [4] stands for this setting: ligand present: flavin mononucleotide, designed as: ON switch for flavin mononucleotide.

As to “AAGGAGUGAGGAUAUACAUGAGGAUCACCCAUGUUGAUGGAAACGUCAGAGAAAGAAGGUAGAAGGCACAAGAA”, the “apparent Kd” value is, setting by setting: under setting [1], 0.0567 µM; under setting [2], 0.0585 µM.
Consider “AUAUGAUAGAUAGGAUAUACAGAUGAAUAAUAAGUAGAAGGAUCAAAUGGGAAUUAUACAUGAGGAUCACCCAUGUUUUUGAAU”, for which the “apparent Kd” value runs as follows: under setting [3], 0.045 µM; under setting [4], 0.0336 µM.
Turning to “CUGGAUAGAGGAUAUUGUGCUGCUGACAUGAGGAUCACCCAUGUAUGUUAACUCGGCCGUCGAGAAGGCUAACAGG”, the “apparent Kd” value worked out at 0.0247 µM under setting [1] and 0.0153 µM under setting [2].
With “CGAUGUUAUGUCAGGAUAUGCGUUGCGAAAGCGAUGCAGAAGGGACAUGAGGAUCACCCAUGUCCUAACCAUCG”, the “apparent Kd” value is, setting by setting: under setting [1], 0.0123 µM; under setting [2], 0.0226 µM.
On to “AAAAAGCGAGGAUAUACAUGAGGAUCACCCAUGUCAAAAGAAUAUAAAGAAAUAGGAAGUAGAAGGCGCAAAAA”, for which the “apparent Kd” value stood at 0.0559 µM under setting [1] and 0.056 µM under setting [2].
With “UUGCUACAUGAGGAUCACCCAUGUCAGGAUAUAGUGCAUAGCGUGGAAGCUCUGUCGAUUAGAAGGGACUGUCU”, the “apparent Kd” value by setting is: under setting [1], 0.0253 µM; under setting [2], 0.0274 µM.
As for “CGCUACUACCAGAAGGACAUGAGGAUCACCCAUGUAGGAUAUGGGUUACAAGUACCAGUGUAAAGAAACUACGCUACGUAUGCG”, the “apparent Kd” value was 0.0366 µM under setting [3] and 0.00784 µM under setting [4].
Take “CCUGGUUGGUAAGGAUAUCCUACACUAUUCUGACCCGUGCAAGCUACAUGAGGAUCACCCAUGUGGGAGAAGGUGCGUCAACGU”: the “apparent Kd” value is, setting by setting: under setting [1], 0.0128 µM; under setting [2], 0.012 µM.
In the case of “AGUGAUUGCUGUGUCAGUUCACAUGAGGAUCACCCAUGUAGCUAGGAUAUCCGCAGUUACUGCUAGGAGAAGGAGCAAGGUGGC”, the “apparent Kd” value runs as follows: under setting [1], 0.0086 µM; under setting [2], 0.0121 µM.
As for “AAUCGAUCAACAGGAUAUGCGCAAUGAUCUGAACAUGAGGAUCACCCAUGUGCAGAAGGGUUGGUCAUCUUUUGGGACGAGACA”, the “apparent Kd” value came out at 0.101 µM under setting [1] and 0.311 µM under setting [2].
“AGACUGCGUAGAAUUAGCAGCUGACAGGAUAUGACAUGAGGAUCACCCAUGUGAAAUAAGAAGAGUCAGAAGGGUCACGACACA”: the “apparent Kd” value was determined as 0.0113 µM under setting [1] and 0.00989 µM under setting [2].
For the sequence “AAAAAACAUGAGGAUCACCCAUGUCCUCGGACGUGAGGAUAUGUACAGACUUCGGUCUGUACAGAAGGCACGUCAA”, the “apparent Kd” value worked out at 0.512 µM under setting [3] and 0.446 µM under setting [4].
Regarding “GUGCGGUAGGAGAAGGACGGAGGCUUCAUUACAUACAUGAGGAUCACCCAUGUAGGAUAUCCUACCUCACGCGGCCUCCUCCUG”, the “apparent Kd” value amounted to 0.00644 µM under setting [1] and 0.00679 µM under setting [2].
As for “AAAAAGUGAGGAUAUACAUGAGAAAAAAAAAUGUAAAAAAAACAUGAGGAUCACCCAUGUAGAAGGCACAAAAA”, the “apparent Kd” value is, setting by setting: under setting [1], 0.0497 µM; under setting [2], 0.0827 µM.
On to “CAGGUUAGAGGAUAUACGUAGGUACAGAUCUGUGUGUUCCUACAUGAGGAUCACCCAUGUAGAAGGCUAUCCUG”, for which the “apparent Kd” value amounted to 0.0698 µM under setting [1] and 0.208 µM under setting [2].
Turning to “UUGAGGUAGGAGAAGGACAGAGGCGGAAACACAAACAUGAGGAUCACCCAUGUAGGAUAUCCUAACUAACGAGAAUACCUCAAG”, the “apparent Kd” value by setting is: under setting [1], 0.00636 µM; under setting [2], 0.00689 µM.
Regarding “CGUGACUCAGGAUAUCUAUAGUAUCACAUGAGGAUCACCCAUGUCCAGCGAAAGCUGGAGGGAGAAGGGAGUCACG”, the “apparent Kd” value stood at 0.266 µM under setting [1] and 0.0539 µM under setting [2].
For the sequence “GUAGCAUACAGAGGAUAUCUAAACCGGAAACGGACAUGAGGAUCACCCAUGUGGCGAAAGCCUAGGGAGAAGGCUGAAUGCUAC”, the “apparent Kd” value under setting [3] was found to be 0.0132 µM and the “apparent Kd” value under setting [4] was 0.0118 µM.
For the sequence “AAUCAGUCAGGAUAUCGUUAAUUUAAUUGUUUGUUUUAGUUCGAGAAGGGACAUGAGGAUCACCCAUGUACUCA”, the “apparent Kd” value under setting [1] came out at 0.0231 µM and the “apparent Kd” value under setting [2] turned out to be 0.0288 µM.
For “UUACUAUCACAGAAGGCUAGAUAGUAUAUAGAUGGAGGAUAUGUGACAUGAGGAUCACCCAUGUUUCACCGACAUGAGGAUCAC”, in that order: 0.0174 µM and 0.0416 µM.
On to “UGUCAUAUAUAGAAGGGUAGUAGGGUUUUACAUGAGGAUCACCCAUGUAUUAUAGGAUAUGUGUAAAGUUAUUAUUAAAGUAAA”, for which the “apparent Kd” value runs as follows: under setting [1], 0.0291 µM; under setting [2], 0.0215 µM.
On to “UUAUAUAUUAGAGGAUAUGUGUUCAUGUUACAUGAGGAUCACCCAUGUUUAUGUUGAUUGAUCUUACAGAAGGCUAUACAAUGA”, for which the “apparent Kd” value under setting [1] worked out at 0.0201 µM and the “apparent Kd” value under setting [2] worked out at 0.0199 µM.
Turning to “UCAUUGAUUGUGAGGAUAUCGAUGUGAUGGUUUGUCGAGAAGGCACAUGAGGAUCACCCAUGUGGGUGUGGGCU”, the “apparent Kd” value by setting is: under setting [1], 0.864 µM; under setting [2], 0.242 µM.
For “AUUAAAACAUAGGAUAUCGAAUUUAUUAUUUAACGAGAAGGAUGAACAUGAGGAUCACCCAUGUGGUAUCAUGG”, in that order: 0.149 µM and 0.308 µM.
For “GUAGCAUACAGAGGAUAUUCAAAACCGCAAAGCGGACAUGAGGAUCACCCAUGUGGCGAAAGCCGGGAGAAGGCUGAAUGCUAC”, the “apparent Kd” value came out at 0.0187 µM under setting [3] and 0.0161 µM under setting [4].
For “ACGUUUUAUGCAGGAUAUUGACAUAUAUUUAAACAAGAAGGGCAUUACAUGAGGAUCACCCAUGUUAUCAUGGUAUUUAAGUUC”, the “apparent Kd” value reads like this: under setting [1], 0.0641 µM; under setting [2], 0.0632 µM.
On to “GGAUGACAAAGUCAUCCUAAACGAACAUGAGGAUCACCCAUGUAGGAUAUGCUACUCAAAGAGUAGCAGAAGGACAUGUGCCUU”, for which the “apparent Kd” value is, setting by setting: under setting [1], 0.0373 µM; under setting [2], 0.26 µM.
Turning to “CAGUACUGAGGAUAUACAUGAGGAUCACCCAUGUGUUCCAGCUGGGAAACUAGCAAAAGUAGAAGGCAGUACUG”, the “apparent Kd” value is, setting by setting: under setting [1], 0.0255 µM; under setting [2], 0.395 µM.
For “GUAACUUAUGUCAGGAUAUUACACGCAUUGCGUGGUGAGAAGGGACAUGAGGAUCACCCAUGUCCGGAUGCGGG” the same measures were 0.0398 µM and 0.0626 µM.
As for “AGAGGUCUCUGUGAUAACGGUACGAAGGAUAUGCAUGGAUGGGCCGAGACAUGAGGAUCACCCAUGUAGAAGGUCGAUGCGCGU”, the “apparent Kd” value is, setting by setting: under setting [1], 0.051 µM; under setting [2], 0.0657 µM.
In the case of “GGUUGACAAAGUCAACCAUAACGAACAUGAGGAUCACCCAUGUAGGAUAUGCUACUCAAAGAGUAGCAGAAGGACAUGUGCCUU”, the “apparent Kd” value runs as follows: under setting [1], 0.0357 µM; under setting [2], 0.293 µM.
As to “AGAUAACACCAGAAGGACAUGAGGAUCACCCAUGUAGGAUAUGGGCAUCACUCGAGAAAGAUACGACCAAAGGGACACGCGGUC”, the “apparent Kd” value by setting is: under setting [3], 0.124 µM; under setting [4], 0.00997 µM.
In the case of “GGCCCGUAAGGAUAUAAUGCUCAGGUGAAAACCGAGCUCCGUUAGAAGGUACAUGAGGAUCACCCAUGUGAUCG”, the “apparent Kd” value by setting is: under setting [1], 0.107 µM; under setting [2], 0.124 µM.
“GUCAGCUCGUGAGGAUAUACAUGUGCUGGAAACAGCACUAUUGUGUUCACAUGAGGAUCACCCAUGUAGAAGGCACGAGCUGAU”: the “apparent Kd” value under setting [1] is 0.0182 µM and the “apparent Kd” value under setting [2] worked out at 0.0856 µM.
Take “AAAAUGUGAGGAUAUCAGGUGUGCUAGCGUACUGGUACAUCUGAGAAGGCACAUGAGGAUCACCCAUGUUUCUU”: the “apparent Kd” value reads like this: under setting [1], 0.0215 µM; under setting [2], 0.0797 µM.
In the case of “AAUUUACAGCUAGGAUAUACAUGAGGAUCACCCAUGUGACGAUCGGAUCUUAUGAUCGUGUCCGUGUAGAAGGAGCAAAUAAGA”, the “apparent Kd” value under setting [1] was determined as 0.00815 µM and the “apparent Kd” value under setting [2] worked out at 0.01 µM.

The record behind these values is the EternaBench riboswitch data.
